The source made the active and inactive calls. No cut-off for these calls is given here.
What was measured:
[1] = tested on: Cytosolic phospholipase A2 (Bos taurus); assay: Inhibition of cPLA2 measuring Calcium ionophore A-23,187-induced arachidonic acid release from bovine platelets with HPLC/UV detection. at 3.3 uM concentration.
[2] = Percentage platelet cell lysis at 33 uM measured by turbidimetry.; format: functional, Bos taurus
Summary of the method: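 Turbidimetric lysis: ETYA solution, then test compound or solvent control, then bovine platelet suspension and calcium chloride at 37 °C. After dilution with phosphate-buffered saline, absorbance read at 800 nm; lysis lowers absorbance. Compounds dissolved in DMSO or DMSO–0.05 M ethanolic NaOH (1+1). Performed within 36 h of platelet isolation; platelets kept at 4 °C.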

[3] = target: T1, Cytosolic phospholipase A2 (Bos taurus, UniProt A4IFJ5); assay: Inhibition of cPLA2 measuring Calcium ionophore A-23,187-induced arachidonic acid release from bovine platelets with HPLC/UV detection.; format: functional
T1 sequence (A4IFJ5 whole entry): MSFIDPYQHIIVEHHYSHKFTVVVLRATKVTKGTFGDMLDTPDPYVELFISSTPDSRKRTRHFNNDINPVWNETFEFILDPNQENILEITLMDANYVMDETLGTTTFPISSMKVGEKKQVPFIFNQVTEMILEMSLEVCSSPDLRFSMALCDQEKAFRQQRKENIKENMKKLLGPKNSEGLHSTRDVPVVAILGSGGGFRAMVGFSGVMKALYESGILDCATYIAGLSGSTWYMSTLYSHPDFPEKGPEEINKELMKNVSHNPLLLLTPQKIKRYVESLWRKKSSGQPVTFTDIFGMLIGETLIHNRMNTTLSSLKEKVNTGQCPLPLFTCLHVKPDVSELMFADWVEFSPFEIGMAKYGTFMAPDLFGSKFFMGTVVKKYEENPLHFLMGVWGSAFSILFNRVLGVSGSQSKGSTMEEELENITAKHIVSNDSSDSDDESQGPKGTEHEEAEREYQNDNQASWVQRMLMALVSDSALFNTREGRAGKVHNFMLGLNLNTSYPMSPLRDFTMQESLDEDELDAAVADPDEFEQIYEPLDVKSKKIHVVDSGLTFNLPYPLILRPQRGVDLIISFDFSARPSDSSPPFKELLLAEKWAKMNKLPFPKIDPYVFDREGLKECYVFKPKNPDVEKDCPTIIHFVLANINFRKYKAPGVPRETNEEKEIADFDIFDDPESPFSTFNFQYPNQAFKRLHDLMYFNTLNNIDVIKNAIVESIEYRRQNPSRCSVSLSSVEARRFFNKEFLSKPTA
Summary of the method: (§1)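 Bovine platelet suspension stimulated with calcium ionophore A23187; released arachidonic acid quantified by HPLC/UV. Test compounds in DMSO, or DMSO–0.05 M ethanolic NaOH, added after platelets in the latter case to protect ETYA. Assays run within 36 h of platelet isolation; platelets stored at 4 °C. Values averaged from at least two runs, error within ±20%.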

[4] = tested on: Cytosolic phospholipase A2 (Bos taurus); assay: Inhibition of cPLA2 measuring Calcium ionophore A-23,187-induced arachidonic acid release from bovine platelets with HPLC/UV detection; 0% inhibition at 3.3 uM concentration.
[5] = target: T1, Cytosolic phospholipase A2; assay: Inhibition of cPLA2 measuring Calcium ionophore A-23,187-induced arachidonic acid release from bovine platelets with HPLC/UV detection; format: functional
Summary of the method: as §1

[6] = Ability of arachidonic acid release at 10 uM; format: functional
Summary of the method: as §1

[7] = tested on: Cytosolic phospholipase A2 (Bos taurus); assay: Inhibition of cPLA2 measuring Calcium ionophore A-23,187-induced arachidonic acid release from bovine platelets with HPLC/UV detection; Not active at 20 uM
[8] = tested on: Cytosolic phospholipase A2 (Bos taurus); assay: Inhibition of cPLA2 measuring Calcium ionophore A-23,187-induced arachidonic acid release from bovine platelets with HPLC/UV detection.; NA = 0% inhibition at 3.3 uM
[9] = 33 uM, in the assay text read “at 33 uM” for “at 10 uM”

IC50 ([3]; read-out: IC50) [µM] | SMILES | Lysis [2] [%] | further results
14 | CCCCCCCCCCCCCCCCCC(=O)c1cc(CCC(=O)O)n(C)c1 | 0 | 
11 | CCCCCCCCCCCCCCCCCC(=O)c1c(C)c(CCC(=O)O)n(CC)c1C | 0 | 
10 | CCCCCCCCCCCCCCCCCC(=O)c1c(Cc2ccccc2)c(CC(=O)O)n(C)c1C | 22 | 
8 | CCCCCCCCCCCCCCCCCC(=O)c1c(C)c(CC(=O)O)n(CCC)c1C | 34 | 
12 | CCCCCCCCCCCCCCCCCC(=O)c1c(C)c(CCC(=O)O)n(Cc2ccccc2)c1C | 19 | inhibition [1]: 20%
9 | CCCCCCCCCCCCCCCCCC(=O)c1c(C)c(CC(=O)O)n(CC)c1C | 10 | 
10 | CCCCCCCCCCCCCCCCCC(=O)c1c(C)c(CC(=O)O)n(C)c1C | 0 | 
13 | CCCCCCCCCCCCCCCCNC(=O)[C@@H]1CCCN1 | 0 | 

The next lines start with the compound.

SMILES | IC50 ([3]; read-out: IC50) [µM] | Lysis [2] [%] | further results
CCCCCCCCCCCCCCCCCC(=O)c1c(C)c(CCC(=O)O)n(CCCCC)c1C | 10 | 13 | inhibition [1]: 23%
CCCCCCCCCCCCCCCCCC(=O)c1c(C)c(CCC(=O)O)n(Cc2ccc(C(F)(F)F)cc2)c1C |  | 13 | inhibition [4]: inactive
CCCCCCCCCCCC(=O)c1c(C)c(CCC(=O)O)n(CCCCCC(=O)O)c1C |  | 0 | IC50 [5]: 3.4 µM
CCCCCCCCCCCC(=O)c1c(C)c(CCC(=O)O)n(CCCCCCC(=O)O)c1C |  | 0 | IC50 [5]: 3.8 µM
CCCCCCCCCCCCCCCCCC(=O)c1cc(CC(=O)O)n(C)c1 | 15 | 0 | 
CCCCCCCCCCCCCCCCCC(=O)c1c(C)c(CCC(=O)O)n(Cc2ccc(O)cc2)c1C |  | 0 | inhibition [1]: 30%
CCCCCCCCCCCC(=O)c1c(C)c(CCC(=O)O)n(C)c1C |  | 0 | IC50 [5]: 13 µM
CCCCCCCCCCCC(=O)c1c(C)c(CC(=O)O)n(CCCCCCCCC(=O)O)c1C |  | 21 | IC50 [5]: 3.3 µM
CCCCCCCCCCCCCCCCCC(=O)c1c(C)c(CC(=O)O)n(CCCCCCC)c1C |  | 19 | IC50 [3]: Not Active
CCCCCCCCCCCCCCCCCC(=O)c1c(C)c(CCC(=O)O)n(CCCCCCN(C)C)c1C |  | 0 | inhibition [1]: 33%
CCCCCCCCCCCC(=O)c1c(C)c(CC(=O)O)n(C)c1C |  | 0 | IC50 [5]: 11 µM
CCCCCCCCCCCCCCCCCC(=O)c1c(C)c(CCC(=O)O)n(CCCCCC#N)c1C |  | 39 | inhibition [1]: 40%
CCCCCCCCCCCCCCCCCC(=O)c1c(C)c(CCC(=O)O)n(CCCCCC(=O)O)c1C |  | 54 | inhibition [1]: 52%
CCCCCCCCCCCC(=O)c1c(C)c(CC(=O)O)n(CCCCCC(=O)O)c1C |  | 0 | IC50 [5]: 11 µM
CCCCCCCCCCCCCCCCCC(=O)c1c(C)c(CC(=O)O)n(C)c1Cc1ccccc1 | 12 | 0 | 
CCCCCCCCCCCCCCCCCC(=O)c1c(CCCCCCCCCCCC)c(CC(=O)O)n(C)c1C |  | 0 | Activity [6, 9]: 1.5 fold
CCCCCCCCCCCCCCCCCC(=O)c1c(C)c(CCC(=O)O)n(CCCCCCO)c1C |  | 0 | inhibition [1]: 20%
CCCCCCCCCCCCCCCCCC(=O)c1c(C)c(CCC(=O)O)n(Cc2ccc(Cl)cc2)c1C |  | 13 | inhibition [4]: inactive
CCCCCCCCCCCCCCCCCC(=O)c1c(C)c(CCC(=O)O)n(CCC)c1C | 11 | 0 | 
CCCCCCCCCCCCCCCCCC(=O)c1c(C)c(CCC(=O)O)n(Cc2ccc(C#N)cc2)c1C |  | 26 | inhibition [1]: 15%

SMILES | IC50 ([3]; read-out: IC50) [µM] | Lysis [2] [%] | further results
CCCCCCCCCCCC(=O)c1c(C)c(CCC(=O)O)n(CCC(=O)O)c1C |  | 0 | IC50 [5]: 8 µM
CCCCCCCCCCCC(=O)c1c(C)c(CCC(=O)O)n(CCCCCCCC(=O)O)c1C |  | 0 | IC50 [5]: 3.6 µM
CCCCC/C=C\C/C=C\C/C=C\C/C=C\CCCC(=O)C(F)(F)F [ARACHIDONYL TRIFLUOROMETHYLKETONE] |  | 31 | 
CCCCCCCCCCCCCCCCCC(=O)c1c(C)c(CCC(=O)O)n(Cc2ccc(C)cc2)c1C |  | 14 | IC50 [7]: Not Active; inhibition [4]: inactive
CCCCCCCCCCCCCCCCCC(=O)c1c(C)c(CC(=O)O)n(C)c1CCCCCCCCCCCC |  | 0 | Activity [6, 9]: 1.5 fold
CCCCCCCCCCCCCCCCCC(=O)c1c(Cc2ccccc2)c(CC(=O)O)n(Cc2ccccc2)c1C |  | 24 | Activity ([6]; 10 uM): 1.3 fold
CCCCCCCCCCCCCCCCCC(=O)c1c(C)c(CCC(=O)O)n(Cc2ccc(C(=O)O)cc2)c1C |  | 57 | inhibition [1]: 47%
CCCCCCCCCCCCCCCCCC(=O)c1c(C)c(CC(=O)O)n(CCCCCC)c1C | > 10 | 37 | 
CCCCCCCCCCCCCCCCCC(=O)c1c(C)c(CC(=O)O)n(Cc2ccccc2)c1C | 7 | 32 | 
CCCCCCCCCCCCCCCCCC(=O)c1c(C)c(CCC(=O)O)n(Cc2ccc(C(=O)N(C)C)cc2)c1C |  | 42 | inhibition [1]: 34%
CCCCCCCCCCCCCCCCCC(=O)c1c(C)c(CCC(=O)O)n(C)c1C | 13 | 0 | 
CCCCCCCCCCCCCCCCCC(=O)c1c(C)c(CCC(=O)O)n(CCCCCC(=O)N(C)C)c1C |  | 67 | inhibition [1]: 38%
CCCCCCCCCCCCCCCCCC(=O)c1c(C)c(CCC(=O)O)n(Cc2ccc(C(N)=O)cc2)c1C |  | 0 | inhibition [1]: 44%
CCCCCCCCCCCCCCCCCC(=O)c1c(C)c(CCC(=O)O)n(CCCCCC)c1C |  | 10 | IC50 [7]: Not Active; inhibition [8]: inactive
CCCCCCCCCCCCCCCCCC(=O)c1c(C)c(CCC(=O)O)n(Cc2ccc(OC)cc2)c1C |  | 12 | inhibition [1]: 31%
CCCCCCCCCCCCCCCCCC(=O)c1c(C)c(CC(=O)O)n(CCCCCCCCCCCC)c1C |  | 0 | Activity [6, 9]: 1.5 fold
CCCCCCCCCCCC(=O)c1c(C)c(CCC(=O)O)n(CCCCC(=O)O)c1C |  | 0 | IC50 [5]: 3.9 µM
CCCCCCCCCCCCCCCCCC(=O)c1c(C)c(CC(=O)O)n(Cc2ccc(C)cc2)c1C | 9 | 29 | 
CCCCCCCCCCCC(=O)c1c(C)c(CC(=O)O)n(CCCCCCCC(=O)O)c1C |  | 0 | IC50 [5]: 3.7 µM
CCCCCCCCCCCC(=O)c1c(C)c(CC(=O)O)n(CCCCCCC(=O)O)c1C |  | 0 | IC50 [5]: 5.6 µM

— ChEMBL document CHEMBL1130397, “Structure-activity relationships of (4-acylpyrrol-2-yl)alkanoic acids as inhibitors of the cytosolic phospholipase A2: variation of the substituents in positions 1, 3, and 5” (J Med Chem, 1997)
